Active and inactive are the calls of the source. No cut-off for these calls is given here.
Assays:
J774 = test: Cytotoxicity against mouse J774 cells at 100 uM after 48 hrs by MTT assay; type: cell-based; details: j774, 48 h
Summary of the method: (§1)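 J774 murine macrophages in DMEM with 2 mM L-glutamine, 10 mM HEPES, 10% FCS and gentamicin were seeded at 1.5 × 10⁵ cells/well and attached for 24 h at 37 °C. Cells were exposed to 1, 10 or 100 µM for 48 h, then given MTT for 1 h at 37 °C in the dark. Formazan was dissolved in DMSO and read at 540 nm. Triplicates with growth controls.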

Leishmania braziliensis [1] = test: Leishmanicidal activity against Leishmania braziliensis MHOM/BR/01/BA788 after 48 hrs; type: functional, organism-based; details: MHOM/BR/01/BA788, 48 h
Summary of the method: (§2)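 Log-phase promastigotes at 10⁵ per well in medium with 10% heat-inactivated FCS, 2 mM L-glutamine, gentamicin and 2% human urine were grown with compound at 26 °C for 48 h. Parasites were counted by automatic cell counter, with inhibition expressed as % of DMSO-treated control. Triplicates, with experiments repeated at least twice.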

Leishmania braziliensis [2] = test: Leishmanicidal activity against Leishmania braziliensis MHOM/BR/01/BA788 after 48 hrs relative to control; type: functional; parameters: concentration or dose not given beside the values; summary of the method: as §2
[3] = Cytotoxicity against mouse J774 cells after 48 hrs by MTT assay; type: cell-based; details: read-out: LC50; summary of the method: as §1
Leishmania amazonensis [4] = test: Leishmanicidal activity against Leishmania amazonensis MHOM/BR/87/BA125 after 48 hrs relative to control; type: functional; parameters: concentration or dose not given beside the values; summary of the method: as §2
Leishmania amazonensis [5] = test: Leishmanicidal activity against Leishmania amazonensis MHOM/BR/87/BA125 after 48 hrs; type: functional, organism-based; details: MHOM/BR/87/BA125, 48 h; summary of the method: as §2
Leishmania amazonensis [6] = test: Antiamastigote activity against Leishmania amazonensis MHOM/BR/87/BA125 infected in BALB/c assessed as decrease of parasite load in ear at 30 mg/kg, po qd for 28 days measured up to 30 days; type: functional, organism-based
Summary of the method: (§3)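 BALB/c mice (n = 5 per group) infected in the ear dermis with 10⁵ L. amazonensis promastigotes, then dosed orally with 30 mg/kg/day in water for 28 days. After treatment, infected ears and draining lymph nodes were excised, homogenized and serially diluted in Schneider medium with 10% FCS for a limiting dilution assay. Groups were compared to control by one-way ANOVA with Dunnett's test.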

Leishmania amazonensis [7] = test: Antiamastigote activity against Leishmania amazonensis MHOM/BR/87/BA125 infected in BALB/c assessed as decrease of parasite load in draining lymph nodes at 30 mg/kg, po qd for 28 days measured up to 30 days; type: functional, organism-based; summary of the method: as §3
Leishmania amazonensis [8] = test: Antiamastigote activity against Leishmania amazonensis MHOM/BR/87/BA125 infected in BALB/c mouse peritoneal macrophages assessed as inhibition of infection index at 100 uM after 48 hrs by Giemsa staining; type: functional; details: MHOM/BR/87/BA125, 48 h
Summary of the method: (§4)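 Thioglycollate-elicited BALB/c peritoneal macrophages, 4 × 10⁵ per well on coverslips in DMEM with 10% FBS, adhered overnight and were infected with L. amazonensis promastigotes at 37 °C for 4 h. Free parasites were removed, then compounds were added (1, 10, 100 µM; DMSO ≤0.01%) for 48 h at 37 °C, 5% CO2. Infection index = % infected × mean amastigotes per macrophage.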

Leishmania amazonensis [9] = test: Antiamastigote activity against Leishmania amazonensis MHOM/BR/87/BA125 infected in BALB/c mouse peritoneal macrophages assessed as decrease of percentage of infected macrophages at 100 uM after 48 hrs by Giemsa staining; type: functional; details: MHOM/BR/87/BA125, 48 h; summary of the method: as §4
Leishmania amazonensis [10] = test: Antiamastigote activity against Leishmania amazonensis MHOM/BR/87/BA125 infected in BALB/c mouse peritoneal macrophages assessed as decrease of number of intracellular parasites per macrophage at 1 to 100 uM after 48 hrs by Giemsa staining; type: functional, organism-based; summary of the method: as §4
Leishmania amazonensis [11] = test: Antiamastigote activity against Leishmania amazonensis MHOM/BR/87/BA125 infected in BALB/c mouse peritoneal macrophages assessed as inhibition of infection index after 48 hrs by Giemsa staining; type: functional, organism-based; summary of the method: as §4
Leishmania amazonensis [12] = test: Antiamastigote activity against Leishmania amazonensis MHOM/BR/87/BA125 infected in BALB/c mouse peritoneal macrophages assessed as decrease of percentage of infected macrophages at 1 uM after 48 hrs by Giemsa staining; type: functional, organism-based; summary of the method: as §4
Leishmania amazonensis [13] = test: Antiamastigote activity against Leishmania amazonensis MHOM/BR/87/BA125 infected in BALB/c assessed as decrease of lesion size in ear at 30 mg/kg, po qd for 28 days measured up to 30 days; type: functional
Summary of the method: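 Female BALB/c mice, 6-8 weeks old, inoculated in right ear dermis with 10⁵ stationary-phase L. amazonensis promastigotes in sterile saline. From the second week post-infection, groups of 5 were dosed orally once daily for 28 days at 30 mg/kg/day in water; vehicle control received water orally. Lesion size was taken as infected minus contralateral ear thickness, measured twice weekly by digital caliper.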

Leishmania amazonensis [14] = test: Antiamastigote activity against Leishmania amazonensis MHOM/BR/87/BA125 infected in BALB/c mouse peritoneal macrophages assessed as decrease of percentage of infected macrophages at 1 to 100 uM after 48 hrs by Giemsa staining; type: functional, organism-based; summary of the method: as §4
Leishmania amazonensis [15] = test: Antiamastigote activity against Leishmania amazonensis MHOM/BR/87/BA125 infected in BALB/c mouse peritoneal macrophages assessed as decrease of percentage of infected macrophages at 10 to 100 uM after 48 hrs by Giemsa staining; type: functional, organism-based; summary of the method: as §4

N=C(N)c1ccc(OCCCCCOc2ccc(C(=N)N)cc2)cc1 [PENTAMIDINE]
Activity (J774): 28.8% | IC50 (Leishmania braziliensis [1]): 0.06 µM | Efficacy (Leishmania braziliensis [2]): 95.7% | CC50 at 48 h [3]: > 100 µM | Efficacy (Leishmania amazonensis [4]): 93.8% | IC50 (Leishmania amazonensis [5]): 1.8 µM

CC(C)OP(=O)(N/N=C/c1ccccn1)OC(C)C
IC50 (Leishmania braziliensis [1]): 0.7 µM | Efficacy (Leishmania braziliensis [2]): 56.3% | CC50 at 48 h [3]: > 100 µM | Efficacy (Leishmania amazonensis [4]): inactive | IC50 (Leishmania amazonensis [5]): > 100 µM

CCOP(=O)(N/N=C/c1cccnc1)OCC
IC50 (Leishmania braziliensis [1]): > 100 µM | Efficacy (Leishmania braziliensis [2]): inactive | CC50 at 48 h [3]: > 100 µM | Efficacy (Leishmania amazonensis [4]): inactive | IC50 (Leishmania amazonensis [5]): > 100 µM

CCCCOP(=O)(N/N=C/c1cccnc1)OCCCC
IC50 (Leishmania braziliensis [1]): 5.4 µM | Efficacy (Leishmania braziliensis [2]): 87.9% | CC50 at 48 h [3]: > 100 µM | Efficacy (Leishmania amazonensis [4]): 85.6% | IC50 (Leishmania amazonensis [5]): 53.3 µM

CC(C)OP(=O)(N/N=C/c1ccncc1)OC(C)C
IC50 (Leishmania braziliensis [1]): > 100 µM | Efficacy (Leishmania braziliensis [2]): inactive | CC50 at 48 h [3]: > 100 µM | Efficacy (Leishmania amazonensis [4]): inactive | IC50 (Leishmania amazonensis [5]): > 100 µM

CC(C)OP(=O)(N/N=C/c1cccnc1)OC(C)C
IC50 (Leishmania braziliensis [1]): 0.4 µM | Efficacy (Leishmania braziliensis [2]): 75.9% | CC50 at 48 h [3]: > 100 µM | Efficacy (Leishmania amazonensis [4]): inactive | IC50 (Leishmania amazonensis [5]): > 100 µM

CCC(C)OP(=O)(N/N=C/c1c(Cl)cncc1Cl)OC(C)CC (stereo not given)
Activity (J774): 20.5% | IC50 (Leishmania braziliensis [1]): 0.03 µM | Efficacy (Leishmania braziliensis [2]): 74.1% | CC50 at 48 h [3]: > 100 µM | Efficacy (Leishmania amazonensis [4]): 92.4% | IC50 (Leishmania amazonensis [5]): 26 µM

CCCCCCCCCCCCCCCCOP(=O)([O-])OCC[N+](C)(C)C [MILTEFOSINE]
Activity (Leishmania amazonensis [6]): Active | Activity (Leishmania amazonensis [7]): Active | IC50 (Leishmania braziliensis [1]): 0.7 µM | inhibition at 100 µM (Leishmania amazonensis [8]): 100% | Efficacy (Leishmania braziliensis [2]): 84.5% | CC50 at 48 h [3]: > 100 µM | Efficacy (Leishmania amazonensis [4]): 96.3% | IC50 (Leishmania amazonensis [5]): 3.4 µM

CCOP(=O)(N/N=C/c1ccccn1)OCC (mixture of isomers)
IC50 (Leishmania braziliensis [1]): 7.5 µM | Efficacy (Leishmania braziliensis [2]): 62.1% | CC50 at 48 h [3]: > 100 µM | Efficacy (Leishmania amazonensis [4]): inactive | IC50 (Leishmania amazonensis [5]): > 100 µM

CCC(C)OP(=O)(N/N=C/c1cccnc1Br)OC(C)CC (stereo not given)
Activity (Leishmania amazonensis [6]): Active | Activity (Leishmania amazonensis [7]): Active | inhibition at 100 µM (Leishmania amazonensis [9]): 82.2% | Activity (Leishmania amazonensis [10]): Active | IC50 (Leishmania braziliensis [1]): 5.2 µM | inhibition at 100 µM (Leishmania amazonensis [8]): 97.9% | Efficacy (Leishmania braziliensis [2]): 80.1% | inhibition (Leishmania amazonensis [11]): Dose-dependent effect | Activity (Leishmania amazonensis [12]): inactive | Activity (Leishmania amazonensis [13]): 0.0804 mm | Activity (Leishmania amazonensis [14]): Active | Activity (Leishmania amazonensis [15]): Active | CC50 at 48 h [3]: > 100 µM | Efficacy (Leishmania amazonensis [4]): 95.3% | IC50 (Leishmania amazonensis [5]): < 0.001 µM

CC(C)COP(=O)(N/N=C/c1ccccn1)OCC(C)C
IC50 (Leishmania braziliensis [1]): > 100 µM | Efficacy (Leishmania braziliensis [2]): inactive | CC50 at 48 h [3]: > 100 µM | Efficacy (Leishmania amazonensis [4]): 40.7% | IC50 (Leishmania amazonensis [5]): 98.3 µM

CC(C)COP(=O)(N/N=C/c1cccnc1)OCC(C)C
IC50 (Leishmania braziliensis [1]): 40.7 µM | Efficacy (Leishmania braziliensis [2]): 81.6% | CC50 at 48 h [3]: > 100 µM | Efficacy (Leishmania amazonensis [4]): 52.8% | IC50 (Leishmania amazonensis [5]): 83.3 µM

CCOP(=O)(N/N=C/c1ccncc1)OCC
IC50 (Leishmania braziliensis [1]): > 100 µM | Efficacy (Leishmania braziliensis [2]): inactive | CC50 at 48 h [3]: > 100 µM | Efficacy (Leishmania amazonensis [4]): inactive | IC50 (Leishmania amazonensis [5]): > 100 µM

CCCCOP(=O)(N/N=C/c1ccncc1)OCCCC
IC50 (Leishmania braziliensis [1]): 5.1 µM | Efficacy (Leishmania braziliensis [2]): 77.2% | CC50 at 48 h [3]: > 100 µM | Efficacy (Leishmania amazonensis [4]): 45.5% | IC50 (Leishmania amazonensis [5]): 99.3 µM

CCC(C)OP(=O)(N/N=C/c1cncc(Br)c1)OC(C)CC (stereo not given)
Activity (Leishmania amazonensis [6]): inactive | Activity (Leishmania amazonensis [7]): Active | inhibition at 100 µM (Leishmania amazonensis [9]): 99.3% | Activity (Leishmania amazonensis [10]): Active | IC50 (Leishmania braziliensis [1]): 3.6 µM | inhibition at 100 µM (Leishmania amazonensis [8]): 99.9% | Efficacy (Leishmania braziliensis [2]): 92.2% | inhibition (Leishmania amazonensis [11]): Dose-dependent effect | Activity (Leishmania amazonensis [12]): inactive | Activity (Leishmania amazonensis [13]): 0.0527 mm | Activity (Leishmania amazonensis [14]): Active | Activity (Leishmania amazonensis [15]): Active | CC50 at 48 h [3]: > 100 µM | Efficacy (Leishmania amazonensis [4]): 93.8% | IC50 (Leishmania amazonensis [5]): 26.3 µM

CC(C)COP(=O)(N/N=C/c1ccncc1)OCC(C)C
IC50 (Leishmania braziliensis [1]): 0.06 µM | Efficacy (Leishmania braziliensis [2]): 84.2% | CC50 at 48 h [3]: > 100 µM | Efficacy (Leishmania amazonensis [4]): inactive | IC50 (Leishmania amazonensis [5]): > 100 µM

CCCCOP(=O)(N/N=C/c1ccccn1)OCCCC (mixture of isomers)
IC50 (Leishmania braziliensis [1]): 0.06 µM | Efficacy (Leishmania braziliensis [2]): 76.3% | CC50 at 48 h [3]: > 100 µM | Efficacy (Leishmania amazonensis [4]): 69.5% | IC50 (Leishmania amazonensis [5]): 6.2 µM

Source: ChEMBL document CHEMBL3612006, “Novel dialkylphosphorylhydrazones: Synthesis, leishmanicidal evaluation and theoretical investigation of the proposed mechanism of action” (Eur J Med Chem, 2015)
